High-throughput results as filed in PubChem.
This excerpt belongs to a sample that is enriched for hits.
UPR CHOP act = apoptotic UPR (CHOP) activation; CHO-CHOP luciferase reporter, luminescence; percent of tunicamycin response over DMSO baseline; activation, % at 10 µM; hit rate 0.34% among 330,000; AID 449763;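 active = at 10 µM dose, activation of 40% or more, normalized to positive control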;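 note: 100% = tunicamycin at 10 µg/mL and 0% = DMSO alone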
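Material: CHO-CHOP cells, stable luciferase reporter of PERK-eIF2a-CHOP signalling; quantity: 500 reporter cells seeded per well; buffer or medium: F12 medium containing 10% fetal bovine serum; compound: one dose, 10 µM in 0.5% DMSO; incubation: 6 h compound treatment, 37 °C; measured by: Steady-Glo luciferase luminescence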
p-CIP stab down = lowers stability of the mouse p/CIP coactivator protein. AID 1984. Q05BA5. decrease of EGFP signal, % at 10 µM. F442A p/CIP-EGFP cells, EGFP fluorescence, 16 h. hit rate 0.01% among 290,000;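 active = EGFP signal decrease of at least 30% at 10 µM or well 3 SD below plate mean, unless failing retest; inactive = the rest, including hits failing retest or dose response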
Target sequence (Q05BA5 1-1403): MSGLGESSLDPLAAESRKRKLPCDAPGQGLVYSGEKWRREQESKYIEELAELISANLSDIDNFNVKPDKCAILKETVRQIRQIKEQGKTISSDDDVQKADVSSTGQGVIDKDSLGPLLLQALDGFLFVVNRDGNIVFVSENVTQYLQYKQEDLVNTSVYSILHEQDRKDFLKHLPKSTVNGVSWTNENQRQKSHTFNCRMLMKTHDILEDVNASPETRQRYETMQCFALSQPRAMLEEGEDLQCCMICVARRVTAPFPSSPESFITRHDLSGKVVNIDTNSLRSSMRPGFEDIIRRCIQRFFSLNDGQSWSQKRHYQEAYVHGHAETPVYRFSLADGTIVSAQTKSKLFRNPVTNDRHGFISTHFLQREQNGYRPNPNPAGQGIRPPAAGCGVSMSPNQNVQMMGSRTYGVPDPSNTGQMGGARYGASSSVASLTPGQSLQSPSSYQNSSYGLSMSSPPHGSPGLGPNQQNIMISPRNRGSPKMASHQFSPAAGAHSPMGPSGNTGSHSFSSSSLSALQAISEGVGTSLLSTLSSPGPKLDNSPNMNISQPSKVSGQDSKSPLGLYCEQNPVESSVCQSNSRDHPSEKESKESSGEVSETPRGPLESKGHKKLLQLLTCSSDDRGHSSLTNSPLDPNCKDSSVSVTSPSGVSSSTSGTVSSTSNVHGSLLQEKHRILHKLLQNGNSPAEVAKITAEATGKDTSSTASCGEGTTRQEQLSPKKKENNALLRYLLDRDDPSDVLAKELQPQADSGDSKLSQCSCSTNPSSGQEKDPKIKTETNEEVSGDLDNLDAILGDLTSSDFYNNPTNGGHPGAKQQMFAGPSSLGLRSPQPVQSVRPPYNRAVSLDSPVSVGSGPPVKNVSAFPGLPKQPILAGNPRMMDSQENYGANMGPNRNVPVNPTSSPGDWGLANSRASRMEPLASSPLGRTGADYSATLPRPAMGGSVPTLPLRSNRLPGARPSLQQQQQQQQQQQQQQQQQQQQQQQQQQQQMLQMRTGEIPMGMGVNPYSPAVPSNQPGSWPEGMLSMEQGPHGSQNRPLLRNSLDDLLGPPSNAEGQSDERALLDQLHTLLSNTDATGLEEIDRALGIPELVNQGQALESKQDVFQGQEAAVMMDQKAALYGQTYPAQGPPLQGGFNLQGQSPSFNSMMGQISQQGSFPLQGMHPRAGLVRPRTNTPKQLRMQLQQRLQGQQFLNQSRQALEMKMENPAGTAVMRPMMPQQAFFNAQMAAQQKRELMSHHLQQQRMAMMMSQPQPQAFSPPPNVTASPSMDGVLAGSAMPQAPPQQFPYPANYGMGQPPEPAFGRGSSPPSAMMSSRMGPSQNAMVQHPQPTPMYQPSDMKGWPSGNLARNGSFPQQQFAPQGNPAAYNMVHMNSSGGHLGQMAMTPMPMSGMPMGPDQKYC
B2AR ag = agonists of human beta-2 adrenergic receptor inducing internalization; P07550; Am2.2-beta2AR cells, FAP receptor internalization, flow cytometry; response, % (no concentration beside the values); hit rate 0.43% among 340,000;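 active = response above a set limit, near 3 SD of response in nonfluorescent compounds, cut at about 42% in these data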
CHOP inh = CHOP inhibition in unfolded protein response; CHO-K1 CHOP-promoter luciferase, tunicamycin-induced, 15-18 h; inhibition, % at 10 µM; hit rate 3.8% among 220,000;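 active = compounds that reduced the stress-induced luciferase reporter signal by more than about 70% of percent inhibition, limit read from the data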;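 note: 0% = tunicamycin plus vehicle and 100% = wells without tunicamycin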
Dynein transport = blocks dynein driven cargo transport along microtubules | z-score, hits read low | 3617.4 mouse cells, GR-EGFP nuclear translocation imaging; test concentration mostly 20 µM; stimulated with dexamethasone, 1 µM; stronger effect = lower value | hit rate 0.47% among 220,000 | AID 1381;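 active = plate z-score of nuclear minus cytoplasmic receptor signal below a set negative limit, without overly bright fluorescence or cell loss, cut at about -3.5 in these data, passing the limit was not always enough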;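 note: z-score of nuclear minus cytoplasmic ring GR-EGFP intensity difference per well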
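medium = tetracycline-free induction medium containing charcoal-stripped FBS | also added = 1.0 µM final dexamethasone stimulus | schedule = 48 h induction, 1 h compound, 30 min dex at 37 °C | technique = fixed, Hoechst-stained cells imaged at 10x for EGFP | measure = GR-EGFP nuclear translocation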
XBP1 UPR activ = activators of adaptive arm of unfolded protein response (XBP1). CHO-XBP1 luciferase reporter, IRE1-XBP1 UPR activation, luminescence; percent of tunicamycin response, DMSO as zero. activation, % at 20 µM. hit rate 0.33% among 330,000. AID 463104;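 active = versus positive control, 20 µM dose yields 30% or more activation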;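 note: 100% = tunicamycin at 10 µg/mL and 0% = DMSO only wells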
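Test system: CHO-XBP1 luciferase reporter cells | Buffer or medium: Serum-containing F12 medium, 10% FBS | Schedule: 6 h compound exposure at 37 °C, 5% CO2 | Detection: Steady-Glo luciferase glow luminescence, 10 min after reagent addition | Read-out basis: Activation, % of tunicamycin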
* marks the source's active call; other numbers are inactive results; / = no result given.

SMILES | UPR CHOP act | p-CIP stab down | B2AR ag | CHOP inh | Dynein transport | XBP1 UPR activ
COc1ccc(OC)c(NC(=O)CSc2ncnc3c2cnn3-c2ccccc2Cl)c1 | 6 | -20 | -87 | 80* | 0.14 | 8
NC(=O)c1ccccc1NC(=O)c1ccccc1Cl | 1 | 8 | 8 | -18 | -0.62 | 0
O=C(COc1ccc(Br)cc1)Nc1ccccc1N1CCCC1 | 0 | -15 | 0 | 70* | -0.011 | -2
Cc1sc2nc(SCC(=O)NCc3ccco3)n(CCc3ccccc3)c(=O)c2c1C | 16 | -9 | -5 | 95* | 0.44 | 17
CCOC(=O)c1ccc2c(c1)N(CC)/C(=C\C=C1/SC(=S)N(CC)C1=O)N2CC | / | / | / | / | -6* | /
O=c1cc(N2CCN(c3ccc(F)cc3)CC2)[nH]c(=O)n1C1CCCCC1 | -3 | -12 | -5 | 72* | 0.93 | -3
Cc1cc(C)c(C(=O)N2CCC(N3CCC(C(=O)NC(C)C)CC3)CC2)o1 | 0 | -91 | -1 | / | / | -5
CN(C)NC(=O)c1ccsc1NC(=O)c1ccc(S(=O)(=O)N2CCCC2)cc1 | 0 | -6 | 2 | 6 | -0.85 | 1
Cc1ccc(C(=O)NCCC(=O)NCc2cc(=O)n(C)c(=O)n2C)cc1 | 0 | -2 | 9 | / | / | -2
COc1ccc(/C=C/C(=O)C(C(N)=O)=C2SCCS2)cc1 | 6 | -9 | 6 | -33 | 3.1 | -1
COc1ccc(-c2nsc3c(N4CCCCC4)ncnc23)cc1 | -8 | -14 | 1 | 82* | -0.34 | -5
Cn1c(-c2nnn(-c3ccc(F)cc3)n2)cc2ccccc21 | 3 | -3 | / | -18 | 0.83 | 4
CC(C)(C)c1ccc(C(=O)NCC(=O)OCC(=O)Nc2nc(-c3ccc(F)cc3)cs2)cc1 | 2 | -3 | -2 | 73* | 1.5 | -1
CCOC(=O)C1CCN(CC(=O)c2ccc(O)c(C)c2O)CC1 | -1 | 10 | 19 | / | / | -3
CC1CCN(S(=O)(=O)c2ccc(NC(=O)Cc3ccccc3)cc2)CC1 | -1 | -5 | 3 | 85* | -0.15 | 0
COc1cc(/C=C/C(=O)Nc2nnc(CC(C)C)s2)cc(OC)c1OC | 3 | -8 | 2 | 90* | -0.0012 | -3
Cc1ccc(Br)cc1S(=O)(=O)Nc1cccnc1 | 0 | -3 | 10 | / | / | -2
Cc1cc2ccccc2c(=O)n1CC(=O)NCC(=O)N1CCN(c2cccc(Cl)c2)CC1 | -1 | -7 | -10 | 89* | -1.9 | 2
C=CCNC(=S)N/N=C/c1ccc(C(C)(C)C)cc1 | / | -7 | 8 | 95* | -0.77 | /
c1ccc(CN2CCN(c3ncnc4c3[nH]c3ccccc34)CC2)cc1 | -1 | -10 | 5 | 87* | -0.57 | -2
COCCCn1c(SCC(=O)N2CCOCC2)nc2cc(Cl)ccc2c1=O | -1 | / | 2 | / | / | -1
Cc1cc(C)c2sc(N(CCCN(C)C)C(=O)c3ccc(S(=O)(=O)N4CCc5ccccc5C4)cc3)nc2c1 | 1 | / | 51* | / | / | -9
O=C(Nc1ccc(NS(=O)(=O)c2ccccc2)cc1)c1ccccc1Cl | -1 | / | 4 | / | / | 3
CCCN(c1ccc(C(C)C)cc1)S(=O)(=O)c1c(C)noc1C | -1 | 18 | 4 | 76* | 0.071 | -1
COc1ccc(CNCc2cc3c(C(C)(C)C)nn(-c4ccccc4)c3[nH]c2=O)cc1 | -1 | 5 | -6 | -8 | -0.074 | 3
SMILES | UPR CHOP act | p-CIP stab down | B2AR ag | CHOP inh | Dynein transport | XBP1 UPR activ
Cc1nc2ccccc2c2oc(C(=O)N3CCN(c4ccc([N+](=O)[O-])cc4)CC3)cc12 | -2 | -7 | 51* | / | / | -8
CCOC(=O)c1c(C)[nH]c(C)c1C(=O)CSc1nc2ccccc2c(=O)n1-c1ccc(Cl)cc1 | 6 | -6 | 6 | 22 | 2.2 | -1
CCC(C)(C)NC(=O)C(c1ccccc1)N(Cc1cccs1)C(=O)Cn1nnc2ccccc21 (stereo unspecified) | 0 | / | 1 | / | 0.37 | -5
O=C(OCc1nnc(-c2ccc(Cl)cc2)o1)c1ccc(O)cc1 | 3 | -6 | -8 | 20 | -0.43 | 1
CCCCSC1(SCCCC)N=C(N)C2(C#N)C(c3ccccc3)NC(C)=C(C)C12C#N (stereo unspecified) | -2 | 0 | 6 | 76* | -0.95 | 1
COc1ccc(S(=O)(=O)/N=C2\C=C(Nc3ccc(O)cc3)C(=O)c3ccccc32)cc1 | -2 | 24 | 52* | / | / | -7
CCN(CC)S(=O)(=O)c1cccc(-c2n[nH]c(=S)n2/N=C/c2ccc(OC)cc2)c1 | 0 | -13 | -5 | -15 | -0.39 | 1
COc1nccc(NCc2ccccc2)c1C#N | 1 | / | -2 | / | / | -2
COc1cccc(NC(=O)Nc2nnc(-c3ccccc3SCc3ccccc3)s2)c1 | 4 | 0 | -3 | 62 | 1.1 | 4
COc1ccc(N2CCN(CCC(=O)c3ccc4ccccc4c3)CC2)cc1 | 3 | -6 | 1 | / | / | 3
COc1ccc(CN2CCN(c3cccc(C)c3C)CC2)cc1OC | -2 | -3 | -3 | 69 | -0.11 | -2
Cc1cc(/C=C2\Cc3ccccc3C2=O)c(C)n1-c1ccccc1 | -6 | 2 | -24 | 89* | 0.83 | -8
CC(=O)c1ccc(NS(=O)(=O)c2cccc(C(=O)Nc3ccccc3C(=O)O)c2)cc1 | 0 | 6 | -4 | / | / | -2
CCN1CCN(Cc2ccc(NC(=O)Nc3cccs3)cc2)CC1 | 1 | -15 | -3 | 14 | 0.094 | -3
CCC(=O)n1nc(-c2ccccc2)nc1NCc1ccccc1 | 2 | -8 | -11 | 93* | 2.9 | 4
CCn1c(SCC(=O)N2CCOCC2)nc2sc3c(c2c1=O)CCCC3 | -1 | 10 | -5 | 31 | 3.7 | -2
O=C1/C(=N\S(=O)(=O)c2cccs2)C([n+]2cccc(Cc3ccccc3)c2)=C([O-])c2ccccc21 | 19 | -27 | 6 | 65 | -0.075 | -5
CCOC(=O)C1=C(O)C(=O)NC(c2ccccc2)=C(OCC)C1 | 4 | -7 | -1 | 95* | -0.27 | 1
Cc1cccn2c(=O)c(C=O)c(N3CCN(c4ccc(F)cc4)CC3)nc12 | 1 | 0 | 28 | 15 | -0.85 | -2
